Reference: BindingDB's records for doi:10.1021/jm049559q (Tibotec, 2005)

target: Integrase (Human immunodeficiency virus 1, UniProt Q7ZJM1); assay: Log of inhibitory concentration against human immunodeficiency virus type 1 integrase
Procedure, shortened: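 Strand transfer ELISA using recombinant His-tagged HIV-1 integrase expressed in E. coli BL21(DE3). 20 nM biotinylated processed viral DNA substrate is preincubated with 300 nM integrase for 5 min at 37 °C. Serial compound dilutions and 50 nM target DNA are then added in 20 mM Hepes pH 7.5, 25 mM NaCl, 5 mM MnCl2, 2 mM DTT, 50 µg/mL BSA and incubated 2 h at 37 °C. Products are captured on streptavidin plates, detected with anti-FITC peroxidase antibody and read by chemiluminescence.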

Sequence of Integrase (Q7ZJM1 whole entry): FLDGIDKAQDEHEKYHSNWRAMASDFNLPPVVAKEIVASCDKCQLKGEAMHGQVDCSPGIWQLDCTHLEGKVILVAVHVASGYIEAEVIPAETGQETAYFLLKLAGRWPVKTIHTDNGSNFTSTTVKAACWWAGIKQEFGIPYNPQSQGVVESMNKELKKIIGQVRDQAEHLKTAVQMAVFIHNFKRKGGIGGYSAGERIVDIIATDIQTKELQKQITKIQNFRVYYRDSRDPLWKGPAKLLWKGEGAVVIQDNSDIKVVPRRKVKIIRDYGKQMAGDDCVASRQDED

| SMILES | IC50 |
| --- | --- |
| COc1ccc(Cn2c(=O)c3c(=O)c4[nH]cc[nH]c4c(=O)c3c2=O)c(OC)c1 | 0.427 µM |
| COc1cccc(Cn2c(=O)c3c(=O)c4[nH]cc[nH]c4c(=O)c3c2=O)c1OC | 0.427 µM |
| COc1ccc(Cn2c(=O)c3c(=O)c4[nH]cc[nH]c4c(=O)c3c2=O)cc1 | 0.562 µM |
| O=c1c2[nH]cc[nH]c2c(=O)c2c(=O)n(Cc3ccc4c(c3)OCO4)c(=O)c12 | 0.562 µM |
| O=c1c2[nH]cc[nH]c2c(=O)c2c(=O)n(Cc3ccc(Cl)cc3)c(=O)c12 | 0.417 µM |
| O=c1c2[nH]cc[nH]c2c(=O)c2c(=O)n(Cc3cccc(F)c3)c(=O)c12 | 0.562 µM |

More lines, now with the values ahead:

| IC50 | SMILES |
| --- | --- |
| 0.417 µM | O=c1c2[nH]cc[nH]c2c(=O)c2c(=O)n(Cc3ccc(F)cc3)c(=O)c12 |
| 0.427 µM | O=c1c2[nH]cc[nH]c2c(=O)c2c(=O)n(Cc3cccc(C(F)(F)F)c3)c(=O)c12 |
| 2.04 µM | O=c1c2[nH]cc[nH]c2c(=O)c2c(=O)n(CCc3ccccc3)c(=O)c12 |
| 1.41 µM | O=c1c2[nH]cc[nH]c2c(=O)c2c(=O)n(CCc3ccc4c(c3)OCO4)c(=O)c12 |
| 2.04 µM | O=c1c2[nH]cc[nH]c2c(=O)c2c(=O)n(Cc3ccc(OC(F)(F)F)cc3)c(=O)c12 |
